From PubChem BioAssay
The source made the active and inactive calls.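 Rule for the calls, unless noted: active = NADPH fluorescence slope more negative than the mean of all samples by about 3 SD, 99.7% confidence; inactive = the rest.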

Legend:
[1] = inhibitors of TNFa-induced NFkB p65 translocation, primary screen, imaging, HUVEC, MLSMR starter and 10KST1 sets (AID 438;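 active = inhibition above 20% together with a positive visual image hit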;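 note: compound added about 3h40 before a 20 min TNFalpha stimulation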;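 for inhibition: signal is the nuclear over cytoplasmic p65 intensity ratio per well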); conditions: HUVEC TNFa-induced p65 nuclear translocation; cell count: measured here: nuclei count (cytotoxicity indicator), at 2.08 µM; inhibition: at 2 µM, stronger effect = higher value, 0% TNFa-plus-vehicle, 100% no-TNFa wells
[2] = inhibitors of mutant huntingtin aggregation, primary screen, imaging, exon1htt(103Q)mCFP cells, high-content imaging (AID 483;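 active = visual image review flags a hit and inhibition of aggregation exceeds 20%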;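 note: compound exposure lasted 3 days before fixation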;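 for nuclei count: percent of the per-plate median nuclei count of sample wells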); conditions: exon1htt(103Q)mCFP cell line, aggregate imaging, at 2 µM; inhibition of aggregation: stronger effect = higher value; nuclei count: measured here: cell count, toxicity
[3] = inhibitors of E-selectin induction by TNFa, primary screen, imaging, HUVEC, immunofluorescence, MLSMR starter and 10KST1 sets (AID 487;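 active = visually confirmed hit in the image check and inhibition above 20%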;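 for inhibition: signal is fraction of cell area covered by stained E-selectin grains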;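 for nuclei count: 100% = median nuclei count of all wells on the same plate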); conditions: HUVEC TNFalpha-induced E-selectin immunofluorescence imaging, at 2 µM; inhibition: stronger effect = higher value; nuclei count: measured here: cell number, toxicity
[4] = target: Voltage-gated potassium channel subunit beta-2 (Rattus norvegicus) (UniProt P62483); assay: KvBeta enzyme negative modulators, primary screen, biochemical, NADPH fluorescence (AID 622;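 active = fluorescence slope higher than the sample average by over 3 SD, cut at about -0.22 in these data, passing the limit was not always enough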;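 note: slope of raw intensity against log time taken from 70 to 1610 s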); conditions: recombinant KvBeta, 4-cyanobenzaldehyde reduction, at 10 µM, stronger effect = higher value
Chain of Voltage-gated potassium channel subunit beta-2 (Rattus norvegicus) (P62483 whole entry, looked up): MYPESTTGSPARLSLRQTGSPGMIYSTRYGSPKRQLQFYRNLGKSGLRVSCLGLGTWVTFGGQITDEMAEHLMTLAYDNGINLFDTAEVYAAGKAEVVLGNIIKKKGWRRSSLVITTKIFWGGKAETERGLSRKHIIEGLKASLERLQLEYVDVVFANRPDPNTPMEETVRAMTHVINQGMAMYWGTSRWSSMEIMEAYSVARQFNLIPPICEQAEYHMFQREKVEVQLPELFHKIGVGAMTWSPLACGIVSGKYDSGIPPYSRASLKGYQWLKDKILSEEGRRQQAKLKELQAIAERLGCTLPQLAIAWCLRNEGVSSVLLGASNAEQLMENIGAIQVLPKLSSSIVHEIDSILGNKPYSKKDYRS

[5] = target: Voltage-gated potassium channel subunit beta-2 (Rattus norvegicus) (UniProt P62483); assay: KvBeta positive modulators, primary screen, biochemical, NADPH fluorescence (AID 623); conditions: Recombinant KvBeta, NADPH fluorescence decrease slope, 10 min; at 10 µM; stronger effect = lower value;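 note: fluorescence intensity change per second fitted from 20 to 320 s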
[6] = target: Muscarinic acetylcholine receptor M4 (Homo sapiens) (UniProt P08173); assay: compounds altering M4/GIRK thallium flux, either direction, primary screen, M4 allosteric agonist project, cell-based, HEK293 M4/GIRK, BTC-AM (AID 625;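 active = fluorescence slope after compound addition differing from the mean of all tested samples at 99.7% confidence, mostly higher but some lower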;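 note: thallium influx through GIRK channels coupled to M4 in HEK293 cells with BTC-AM dye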); conditions: at 10 µM, actives lie on both sides
Chain of Muscarinic acetylcholine receptor M4 (Homo sapiens) (P08173 whole entry, looked up): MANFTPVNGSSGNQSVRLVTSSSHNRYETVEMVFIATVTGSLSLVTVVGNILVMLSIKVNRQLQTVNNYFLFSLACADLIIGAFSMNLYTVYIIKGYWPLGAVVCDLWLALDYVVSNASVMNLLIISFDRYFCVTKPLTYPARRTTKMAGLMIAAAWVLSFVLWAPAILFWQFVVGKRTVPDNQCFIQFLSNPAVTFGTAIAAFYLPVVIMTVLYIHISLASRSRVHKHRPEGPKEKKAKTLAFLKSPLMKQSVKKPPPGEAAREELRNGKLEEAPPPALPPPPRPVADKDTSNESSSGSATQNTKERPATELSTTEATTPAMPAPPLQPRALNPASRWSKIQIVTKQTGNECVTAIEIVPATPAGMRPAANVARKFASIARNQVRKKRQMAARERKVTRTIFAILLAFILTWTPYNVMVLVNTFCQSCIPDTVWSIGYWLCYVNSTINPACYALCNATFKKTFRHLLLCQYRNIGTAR
How it was run: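 Material: HEK293 cells with M4 receptor and GIRK channels; Times: cells overnight at 37 °C, BTC-AM loading 1 h, reads 2 min total; Technique: kinetic BTC-AM fluorescence sampled at 1 Hz, 10 s pre-addition baseline; Read-out basis: slope over 15–24 s of trace normalized to starting intensity; Controls: carbachol positive, DMSO negative.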

[7] = inhibitors of Sendai virus-induced IRF3 signaling, primary screen, TLR/RLR signaling modifier project, cell-based, Sendai virus stimulus, luciferase, 10K MLSCN set (AID 602276;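 active = inhibition at or above 50% at 10 µM; inactive = inhibition below 50%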;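 note: firefly luciferase from ISG56 promoter only with Renilla not read in this screen; 0% = Sendai virus plus DMSO and 100% = medium plus DMSO without virus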); conditions: HEK293 RL24 IRF3 luciferase reporter, at 10 µM, stronger effect = higher value
[8] = inhibitors of poly I:C-induced TLR3 signaling, primary screen, cell-based, poly I:C stimulus, luciferase, 10K MLSCN set (AID 602277;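 active = inhibition of the reporter signal at or above 50%; inactive = inhibition below 50%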); conditions: HEK293-TLR3 RL24 IRF3 luciferase reporter, at 10 µM, stronger effect = higher value

Row | SMILES | cell count [1] | inhibition [1] | inhibition of aggregation [2] | nuclei count [2] [%] | inhibition [3] | nuclei count [3] [%] | fluorescence slope [4] | NADPH fluorescence slope [5] | fluorescence slope [6] | inhibition [7] | inhibition [8]
1 | Cc1nnc(SCC(=O)NC(C)(C)C)n1CCc1ccccc1 | 677 | 2.8% (inactive) | -3.9% (inactive) | 109 | -20.1% (inactive) | 135 | -0.512 (inactive) | -4.5e-05 (inactive) | 0.00442 (inactive) | 11.7% (inactive) | 8.89% (inactive)
2 | Cc1noc(C)c1S(=O)(=O)Nc1c(C)n(C)n(-c2ccccc2)c1=O | 410 | 2.5% (inactive) | 33.5% (inactive) | 84.8 | -5.4% (inactive) | 96 | -0.472 (inactive) | 1.2e-05 (inactive) | 0.00591 (inactive) | 13.8% (inactive) | 22.3% (inactive)
3 | CCOC(=O)c1sc(NC(=O)CSc2nnc(-c3ccco3)n2CC)c(C(=O)OCC)c1C | 696 | -10.9% (inactive) | -26.7% (inactive) | 104 | -27.8% (inactive) | 92.7 | -0.565 (inactive) | -3.7e-05 (inactive) | 0.00558 (inactive) | -9.39% (inactive) | -38.2% (inactive)
4 | COC(=O)c1ccccc1NC(=O)CSc1nnnn1C1CCCCC1 | 309 | -3.7% (inactive) | -19.4% (inactive) | 108 | -39.4% (inactive) | 81.2 | -0.545 (inactive) | -3.8e-05 (inactive) | 0.00503 (inactive) | 3.68% (inactive) | 20.1% (inactive)
5 | COc1ccc(C(C(C(=O)c2cccs2)N2CCOCC2)N2CCOCC2)cc1OC (centres undefined) | 704 | 3.6% (inactive) | 6.6% (inactive) | 115 | 15.2% (inactive) | 106 | -0.603 (inactive) | -3.1e-05 (inactive) | 0.00372 (inactive) | 8.73% (inactive) | 2.75% (inactive)
6 | O=C(Cc1ccc(Br)cc1)N1CCCCCC1 | 358 | -0.2% (inactive) | 1.7% (inactive) | 99.5 | -68.6% (inactive) | 99.7 | -0.657 (inactive) | 1.8e-05 (inactive) | 0.00369 (inactive) | -33.9% (inactive) | -69.5% (inactive)
7 | CN(Cc1nc(-c2ccncc2)no1)S(=O)(=O)c1ccc(Br)cc1 | 492 | -9.3% (inactive) | -5.7% (inactive) | 108 | -56.8% (inactive) | 194 | -0.589 (inactive) | -3.3e-05 (inactive) | 0.01 (inactive) | 4.91% (inactive) | -6.05% (inactive)
8 | CCOC(=O)CSc1nc(C)c(C(=O)OCC)s1 | 392 | 4% (inactive) | -6.8% (inactive) | 106 | -18.1% (inactive) | 137 | -0.556 (inactive) | -1.9e-05 (inactive) | 0.00612 (inactive) | 7.74% (inactive) | 15.6% (inactive)
9 | Cc1cc(NC(=O)CSc2nnc(C3CC3)n2C)no1 | 296 | 1.1% (inactive) | 15.4% (inactive) | 96.8 | -26.7% (inactive) | 93.5 | -0.55 (inactive) | -7.5e-05 (inactive) | 0.00523 (inactive) | 8.69% (inactive) | 16.1% (inactive)
10 | CC1(C)CC(=O)C(C=NCCc2ccc(S(N)(=O)=O)cc2)=C(O)C1 | 601 | -6.1% (inactive) | -14.5% (inactive) | 114 | -11.3% (inactive) | 102 | -0.426 (inactive) | -8.3e-05 (inactive) | 0.00589 (inactive) | 13.2% (inactive) | 20.3% (inactive)
11 | COC(=O)c1cn(-c2ccccc2)nc1C(=O)OC | 232 | 5.8% (inactive) | -0.8% (inactive) | 92.6 | 24% (inactive) | 77.4 | -0.441 (inactive) | -7.4e-05 (inactive) | 0.00607 (inactive) | 4.01% (inactive) | 1.15% (inactive)
12 | COc1ccccc1C(=O)n1nc(-c2ccccc2)nc1N | 354 | -3.3% (inactive) | 9.7% (inactive) | 101 | -55.5% (inactive) | 119 | -0.619 (inactive) | -2.9e-05 (inactive) | 0.00374 (inactive) | 15.7% (inactive) | 11.1% (inactive)
13 | CCCc1nn(CCc2ccccn2)c(N)c1CC | 613 | -9.1% (inactive) | 7.2% (inactive) | 105 | -43.2% (inactive) | 140 | -0.372 (inactive) | 5.8e-05 (inactive) | 0.00633 (inactive) | 14.8% (inactive) | 21.5% (inactive)
14 | CC(=O)Nc1cccc(NC(=O)CSc2nnnn2C(C)C)c1 | 638 | 1.6% (inactive) | 13.7% (inactive) | 62.3 | -46.4% (inactive) | 120 | -0.436 (inactive) | -2.6e-05 (inactive) | 0.00495 (inactive) | 12.9% (inactive) | 12.5% (inactive)
15 | O=C(CNC(=O)c1cccs1)NCCN1CCN(c2ccccc2F)CC1 | 585 | -8.2% (inactive) | -28.3% (inactive) | 99.6 | -19.1% (inactive) | 106 | -0.451 (inactive) | -3.9e-05 (inactive) | 0.00484 (inactive) | 19.5% (inactive) | 17.5% (inactive)
16 | O=c1c2cn[nH]c2nc(SCc2ccc3c(c2)OCCO3)n1-c1ccccc1 | 488 | 15.8% (inactive) | 4.8% (inactive) | 112 | -27.1% (inactive) | 107 | -0.508 (inactive) | 1.3e-05 (inactive) | 0.0074 (inactive) | 7.97% (inactive) | 9.23% (inactive)
17 | CCOC(=O)c1sc(NC(=O)CSc2nc3c(cc2C#N)CCC3)c(C#N)c1C | 775 | -6.4% (inactive) | -2.5% (inactive) | 94.5 | -140% (inactive) | 140 | -0.457 (inactive) | 2.2e-05 (inactive) | 0.00501 (inactive) | 18.5% (inactive) | 18.8% (inactive)
18 | COc1ccc2nc(C)cc(N3CCOCC3)c2c1 | 401 | -8.1% (inactive) | -8% (inactive) | 104 | -34.7% (inactive) | 84.3 | -0.484 (inactive) | -0.000239 (inactive) | 0.0041 (inactive) | 16.2% (inactive) | 18.7% (inactive)
19 | CCCn1c(=N)n(CCOc2ccc(OC)cc2)c2ccccc21 | 665 | 21.3% (inactive) | 5.9% (inactive) | 92.6 | 15.1% (inactive) | 139 | -0.466 (inactive) | -4.2e-05 (inactive) | 0.00387 (inactive) | 20.2% (inactive) | 15.4% (inactive)
